Here are results for three compounds from ChEMBL document CHEMBL3351323, “Exploitation of cholane scaffold for the discovery of potent and selective farnesoid X receptor (FXR) and G-protein coupled bile acid receptor 1 (GP-BAR1) ligands” (J Med Chem, 2014).

pEC50: −log10 of the molar value. Calls of active or inactive are those of the source. The rule behind the calls is not given here.

The target in one data set is T1, Bile acid receptor (Homo sapiens, UniProt Q96RI1).
T1 sequence (Q96RI1 whole entry): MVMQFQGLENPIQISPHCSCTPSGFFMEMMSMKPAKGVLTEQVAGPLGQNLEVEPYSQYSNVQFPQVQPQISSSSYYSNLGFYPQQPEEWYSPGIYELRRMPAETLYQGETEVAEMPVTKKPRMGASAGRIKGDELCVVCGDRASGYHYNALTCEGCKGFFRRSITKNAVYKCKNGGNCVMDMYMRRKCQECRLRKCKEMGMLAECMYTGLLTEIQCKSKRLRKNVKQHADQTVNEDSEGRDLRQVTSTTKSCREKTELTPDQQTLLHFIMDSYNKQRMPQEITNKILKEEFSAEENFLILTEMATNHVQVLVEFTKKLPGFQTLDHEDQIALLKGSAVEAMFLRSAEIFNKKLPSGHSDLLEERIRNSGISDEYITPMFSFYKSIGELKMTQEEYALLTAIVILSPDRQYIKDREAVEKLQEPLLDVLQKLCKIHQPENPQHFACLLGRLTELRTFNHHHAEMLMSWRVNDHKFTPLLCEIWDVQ
In words: Agonist activity at FXR (unknown origin) expressed in human HepG2 cells assessed as receptor transactivation at 100 nM to 50 uM […] by FXR response element driven HSP27-TK-luciferase reporter gene assay. Type of data set: cell-based. In general terms: A reporter such as luciferase makes a cellular process visible.

For data set [1], the target named is T2, G-protein coupled bile acid receptor 1 (Homo sapiens, UniProt Q8TDU6).
T2 sequence (Q8TDU6 whole entry): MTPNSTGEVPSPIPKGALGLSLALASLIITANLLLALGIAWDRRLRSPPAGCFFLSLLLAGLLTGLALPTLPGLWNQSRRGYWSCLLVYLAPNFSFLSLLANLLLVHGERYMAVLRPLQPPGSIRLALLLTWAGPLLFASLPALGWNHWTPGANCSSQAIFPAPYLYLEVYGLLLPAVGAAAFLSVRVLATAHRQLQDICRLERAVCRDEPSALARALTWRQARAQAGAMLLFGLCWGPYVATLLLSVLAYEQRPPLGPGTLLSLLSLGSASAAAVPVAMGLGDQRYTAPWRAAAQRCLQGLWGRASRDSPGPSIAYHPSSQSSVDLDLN
Kind of data set: Agonist activity at GP-BAR1 (unknown origin) in human HEK293 cells assessed as receptor transactivation at 100 nM to 50 uM […] by CRE-driven luciferase reporter gene assay. In kind it is functional, cell-based.

Data set [2] has as its target T3, Glucocorticoid receptor (Homo sapiens) (UniProt P04150).
T3 sequence (whole entry): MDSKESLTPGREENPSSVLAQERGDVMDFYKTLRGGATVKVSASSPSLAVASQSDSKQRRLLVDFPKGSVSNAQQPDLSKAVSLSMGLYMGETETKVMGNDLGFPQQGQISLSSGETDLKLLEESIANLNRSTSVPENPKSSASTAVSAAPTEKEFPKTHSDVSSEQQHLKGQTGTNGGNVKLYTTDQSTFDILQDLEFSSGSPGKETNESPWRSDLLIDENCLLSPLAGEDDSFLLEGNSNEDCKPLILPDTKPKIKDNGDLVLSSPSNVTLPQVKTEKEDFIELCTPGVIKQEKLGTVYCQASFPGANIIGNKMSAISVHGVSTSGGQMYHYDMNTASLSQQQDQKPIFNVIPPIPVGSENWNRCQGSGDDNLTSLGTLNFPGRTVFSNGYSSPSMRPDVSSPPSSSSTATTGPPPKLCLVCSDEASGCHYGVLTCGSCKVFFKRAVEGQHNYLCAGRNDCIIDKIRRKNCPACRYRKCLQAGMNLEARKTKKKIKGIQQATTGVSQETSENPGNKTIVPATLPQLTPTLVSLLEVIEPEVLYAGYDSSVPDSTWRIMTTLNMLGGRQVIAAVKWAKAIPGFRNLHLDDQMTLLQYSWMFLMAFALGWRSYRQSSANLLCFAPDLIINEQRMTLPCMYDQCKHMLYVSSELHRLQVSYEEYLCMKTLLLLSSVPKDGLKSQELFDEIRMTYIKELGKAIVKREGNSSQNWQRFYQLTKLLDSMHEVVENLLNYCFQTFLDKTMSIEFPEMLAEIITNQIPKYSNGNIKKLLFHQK
Kind of data set: Agonist activity at GCR (unknown origin) in human HepG2 cells assessed as receptor transactivation at 10 uM incubated for 18 hrs by Gal4 luciferase reporter gene assay. In kind it is cell-based. The method in brief: (§1)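 HepG2 cells transfected with a GAL4-UAS luciferase reporter, Renilla vector and GAL4 DNA-binding domain fusions of the GR, LXR or PPARγ ligand-binding domain; 48 h later stimulated 18 h at 10 μM beside the matching reference agonist (dexamethasone, GW3965, rosiglitazone). Three experiments, mean ± SE.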

For data set [3], the target named is T4, Peroxisome proliferator-activated receptor gamma (Homo sapiens) (UniProt P37231).
T4 sequence (whole entry): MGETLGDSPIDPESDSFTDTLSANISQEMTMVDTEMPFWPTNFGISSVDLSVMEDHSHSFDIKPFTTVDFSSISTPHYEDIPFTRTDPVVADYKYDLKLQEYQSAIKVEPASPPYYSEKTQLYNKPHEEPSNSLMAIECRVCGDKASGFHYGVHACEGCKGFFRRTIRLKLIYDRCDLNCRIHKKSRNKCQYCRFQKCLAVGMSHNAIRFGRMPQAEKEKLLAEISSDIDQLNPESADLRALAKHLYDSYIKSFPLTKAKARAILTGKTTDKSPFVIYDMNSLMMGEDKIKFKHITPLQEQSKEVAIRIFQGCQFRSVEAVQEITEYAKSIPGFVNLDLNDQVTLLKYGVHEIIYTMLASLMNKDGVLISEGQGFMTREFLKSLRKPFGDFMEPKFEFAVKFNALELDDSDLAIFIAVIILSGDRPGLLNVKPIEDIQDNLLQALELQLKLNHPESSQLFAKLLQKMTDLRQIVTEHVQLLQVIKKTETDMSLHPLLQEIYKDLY
Kind of data set: Agonist activity at PPARgamma (unknown origin) in human HepG2 cells assessed as receptor transactivation at 10 uM incubated for 18 hrs by Gal4 luciferase reporter gene assay. Type of data set: cell-based. The essentials:
as §1

Data set [4] addresses Liver X receptor (Homo sapiens) (UniProt Q13133+P55055). Kind of data set: Agonist activity at LXR (unknown origin) in human HepG2 cells assessed as receptor transactivation at 10 uM incubated for 18 hrs by Gal4 luciferase reporter gene assay. In kind it is cell-based. The method in brief: as §1
For data set [5], the target named is T5, G-protein coupled bile acid receptor 1 (Mus musculus) (UniProt Q80SS6).
T5 sequence (whole entry): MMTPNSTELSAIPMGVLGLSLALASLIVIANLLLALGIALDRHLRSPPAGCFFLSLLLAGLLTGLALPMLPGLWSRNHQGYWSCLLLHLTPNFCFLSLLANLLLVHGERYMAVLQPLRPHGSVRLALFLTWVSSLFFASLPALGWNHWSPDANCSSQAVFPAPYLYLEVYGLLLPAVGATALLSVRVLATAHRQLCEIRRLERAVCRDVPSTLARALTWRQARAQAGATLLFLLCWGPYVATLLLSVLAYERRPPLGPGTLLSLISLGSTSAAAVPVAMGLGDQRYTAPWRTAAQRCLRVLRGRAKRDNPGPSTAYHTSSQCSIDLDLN
Kind of data set: Agonist activity at GP-BAR1 in mouse GLUTag cells assessed as increase in pro-glucagon mRNA expression at 10 uM by RT-PCR method. In kind it is cell-based. The essentials: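 Murine GLUTag enteroendocrine cells (D-MEM, 10% FBS) treated at 10 μM. Pro-glucagon mRNA measured by SYBR real-time PCR in triplicate, normalized to GAPDH and expressed relative to untreated cells set to 1.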

The target in data set [6] is T6, G-protein coupled bile acid receptor 1 (Homo sapiens) (UniProt Q8TDU6).
T6 sequence (whole entry): T2 sequence (Q8TDU6 whole entry)
Kind of data set: Agonist activity at GP-BAR1 in human THP1 cells assessed as increase in cAMP level at 10 uM by enzyme immunoassay. In kind it is functional, cell-based. Conditions: THP-1. The method in brief:
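THP-1 monocytes serum-starved overnight, then stimulated 30 min at 10 μM, with forskolin 10 μM as reference. cAMP measured by direct cAMP enzyme immunoassay. Three experiments, mean ± SE.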
In general terms: cAMP levels reflect the balance of adenylyl cyclase and phosphodiesterase activity.

Data set [7] concerns the target T7, Nuclear receptor subfamily 1 group I member 2 (Homo sapiens, UniProt O75469).
T7 sequence (O75469 whole entry): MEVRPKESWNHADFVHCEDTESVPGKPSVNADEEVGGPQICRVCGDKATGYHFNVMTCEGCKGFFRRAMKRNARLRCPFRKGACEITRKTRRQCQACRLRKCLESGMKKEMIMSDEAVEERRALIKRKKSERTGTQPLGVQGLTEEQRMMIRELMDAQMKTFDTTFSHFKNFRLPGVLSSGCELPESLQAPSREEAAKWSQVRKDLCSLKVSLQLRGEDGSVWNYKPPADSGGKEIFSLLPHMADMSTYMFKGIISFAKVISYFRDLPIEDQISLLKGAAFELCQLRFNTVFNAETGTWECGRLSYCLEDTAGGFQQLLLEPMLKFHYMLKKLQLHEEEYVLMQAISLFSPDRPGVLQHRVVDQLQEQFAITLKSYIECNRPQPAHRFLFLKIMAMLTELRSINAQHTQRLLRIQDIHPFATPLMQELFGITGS
In words: Agonist activity at PXR (unknown origin) in human HepG2 cells co-transfcted with RXR assessed as receptor transactivation at 10 uM incubated for 18 hrs by CYP3A4 promoter-TKLuc luciferase reporter gene assay. Particulars: hepg2, 18 h.

For data set [8], the target named is T8, Bile acid receptor (Homo sapiens) (UniProt Q96RI1).
T8 sequence (whole entry): T1 sequence (Q96RI1 whole entry)
Kind of data set: Agonist activity at FXR in human HepG2 cells assessed as increase in OSTalpha mRNA expression at 10 uM by RT-PCR method. Type of data set: cell-based. The essentials: (§2)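 HepG2 cells treated at 10 μM. TRIzol RNA was DNase-treated and reverse transcribed with random primers, then SYBR real-time PCR run in triplicate (40 cycles, 95 °C/60 °C). Values normalized to GAPDH and expressed relative to untreated cells set to 1.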

The target of data set [9] is T8, Bile acid receptor (Homo sapiens). In words: Agonist activity at FXR in human HepG2 cells assessed as increase in BSEP mRNA expression at 10 uM by RT-PCR method. Type of data set: cell-based. The essentials:
as §2

Data set [10] has the same target. Kind of data set: Agonist activity at FXR in human HepG2 cells assessed as increase in SHP mRNA expression at 10 uM by RT-PCR method. Type of data set: cell-based. The method in brief:
as §2

What is called pEC50 is the negative decadic logarithm of the EC50, by convention in mol/L. As to `CC[C@@H]1[C@H](O)[C@@H]2[C@H](CC[C@]3(C)[C@@H]([C@H](C)CCCO)CC[C@@H]23)[C@@]2(C)CC[C@@H](O)C[C@@H]12`, the EC50 result at Bile acid receptor (hepg2) is reported as “Not Active”. In [1] (read-out: EC50), the pEC50 was 5.99. Also, the outcome in [2], in data set [3] and in [4] was inactive. In addition, the outcome in data set [5] and in [6] was Active. Further, the result in [7] was Active.
For `CC[C@H]1[C@@H](O)[C@@H]2[C@H](CC[C@]3(C)[C@@H]([C@H](C)CCO)CC[C@@H]23)[C@@]2(C)CC[C@@H](O)C[C@@H]12`, the outcome in [2], in data set [3] and in [4] was inactive. Also, the result in data set [5], in data set [6], in [8], in data set [9] and in [10] was Active. In [7], the result was Active.
Consider `C[C@H](CCCOS(=O)(=O)[O-])[C@H]1CC[C@H]2[C@@H]3[C@H](O)C[C@@H]4CCCC[C@]4(C)[C@H]3CC[C@]12C.[Na+]`, for which, on Bile acid receptor (read-out: EC50), the pEC50 was 5.05. In data set [1] (hek293), the EC50 entry is reported as “Not Active”. Also, the result in [2], in data set [3], in [4] and in [5] was inactive. In addition, the outcome in data set [8], in data set [9] and in data set [10] was Active. Further, the outcome in [7] was Active.
